Test results from ChEMBL document CHEMBL2010740, “Synthesis and evaluation of 2-amido-3-carboxamide thiophene CB₂ receptor agonists for pain management” (Bioorg Med Chem Lett, 2012).

Experiments:
Format in all cases: cell-based
Cannabinoid receptor 2 [1] = biological target: Cannabinoid receptor 2 (Homo sapiens, UniProt P34972); assay: Displacement of [3H]CP-55940 from human recombinant CB2 receptor expressed in HEK293 cells after 90 mins
Method in brief: (§1)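 Competitive binding: [³H]CP-55,940 displaced from membranes of HEK 293 cells stably transfected with human or rat CB₂, or CHO cells stably transfected with human or rat CB₁. Reported as pKi. Determinations >2 (duplicate of duplicate).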

Cannabinoid receptor 1 [2] = biological target: Cannabinoid receptor 1 (Rattus norvegicus, UniProt P20272); assay: Displacement of [3H]CP-55940 from rat recombinant CB1 receptor expressed in CHO cells after 90 mins; method in brief: as §1
Chain of Cannabinoid receptor 1 (Rattus norvegicus, UniProt P20272) (P20272 whole entry): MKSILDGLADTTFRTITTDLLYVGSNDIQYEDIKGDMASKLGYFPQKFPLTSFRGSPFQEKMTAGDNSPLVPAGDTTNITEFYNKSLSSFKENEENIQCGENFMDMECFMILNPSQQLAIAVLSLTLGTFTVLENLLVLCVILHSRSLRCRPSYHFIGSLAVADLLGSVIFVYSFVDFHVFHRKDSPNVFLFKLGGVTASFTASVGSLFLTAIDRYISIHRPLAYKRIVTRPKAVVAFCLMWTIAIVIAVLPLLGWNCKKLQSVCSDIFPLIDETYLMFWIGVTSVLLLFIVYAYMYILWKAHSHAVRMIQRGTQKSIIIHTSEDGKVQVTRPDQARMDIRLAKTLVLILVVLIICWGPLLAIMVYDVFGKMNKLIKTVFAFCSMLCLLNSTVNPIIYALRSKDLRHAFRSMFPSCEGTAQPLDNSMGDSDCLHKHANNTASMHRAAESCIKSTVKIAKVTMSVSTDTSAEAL

Cannabinoid receptor 2 [3] = biological target: T1, Cannabinoid receptor 2 (Rattus norvegicus, UniProt Q9QZN9); assay: Displacement of [3H]CP-55940 from rat recombinant CB2 receptor expressed in HEK293 cells after 90 mins; method in brief: as §1
T1 sequence (Q9QZN9 whole entry): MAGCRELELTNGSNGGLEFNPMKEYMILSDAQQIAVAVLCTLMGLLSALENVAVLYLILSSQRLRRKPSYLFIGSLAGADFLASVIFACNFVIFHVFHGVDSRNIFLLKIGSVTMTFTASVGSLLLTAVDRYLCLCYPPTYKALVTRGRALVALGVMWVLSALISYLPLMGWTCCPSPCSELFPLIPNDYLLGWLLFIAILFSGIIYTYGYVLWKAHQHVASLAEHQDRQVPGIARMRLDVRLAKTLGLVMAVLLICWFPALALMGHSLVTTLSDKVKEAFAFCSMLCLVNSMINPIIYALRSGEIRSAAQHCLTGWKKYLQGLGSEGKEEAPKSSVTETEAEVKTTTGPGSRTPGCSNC

Cannabinoid receptor 1 [4] = biological target: Cannabinoid receptor 1 (Homo sapiens, UniProt P21554); assay: Displacement of [3H]CP-55940 from human recombinant CB1 receptor expressed in CHO cells after 90 mins; method in brief: as §1
Chain of Cannabinoid receptor 1 (Homo sapiens, UniProt P21554) (P21554 whole entry): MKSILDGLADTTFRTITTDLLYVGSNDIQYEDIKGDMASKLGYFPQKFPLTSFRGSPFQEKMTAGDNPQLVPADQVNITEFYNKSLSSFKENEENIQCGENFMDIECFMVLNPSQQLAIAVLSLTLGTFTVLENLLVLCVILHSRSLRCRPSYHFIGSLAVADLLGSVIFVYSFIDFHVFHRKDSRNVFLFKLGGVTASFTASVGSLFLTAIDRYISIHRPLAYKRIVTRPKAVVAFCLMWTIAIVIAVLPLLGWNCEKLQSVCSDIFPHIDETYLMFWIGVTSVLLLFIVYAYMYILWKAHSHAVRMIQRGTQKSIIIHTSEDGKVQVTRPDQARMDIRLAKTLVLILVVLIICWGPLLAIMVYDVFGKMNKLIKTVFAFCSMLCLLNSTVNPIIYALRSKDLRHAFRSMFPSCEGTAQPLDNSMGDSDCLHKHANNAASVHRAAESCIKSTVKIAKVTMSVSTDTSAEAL

Chain of Cannabinoid receptor 2 (Homo sapiens, UniProt P34972) (P34972 whole entry): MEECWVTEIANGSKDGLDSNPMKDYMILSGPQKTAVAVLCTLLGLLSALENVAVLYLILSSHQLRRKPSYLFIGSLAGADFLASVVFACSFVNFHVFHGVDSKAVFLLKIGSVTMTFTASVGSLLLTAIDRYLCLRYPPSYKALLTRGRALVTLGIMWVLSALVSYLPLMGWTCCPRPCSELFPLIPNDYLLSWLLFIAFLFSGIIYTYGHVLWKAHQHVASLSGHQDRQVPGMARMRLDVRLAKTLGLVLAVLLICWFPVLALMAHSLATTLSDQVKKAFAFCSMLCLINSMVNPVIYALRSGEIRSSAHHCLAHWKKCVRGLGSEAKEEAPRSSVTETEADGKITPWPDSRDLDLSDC

O=C(c1c(NC(=O)C23CC4CC(CC2C4)C3)sc2c1CCOC2)N1CCOCC1
Ki (Cannabinoid receptor 2 [1]): 0.0912 µM
Ki (Cannabinoid receptor 1 [2]): > 10 µM
Ki (Cannabinoid receptor 2 [3]): > 10 µM
Ki (Cannabinoid receptor 1 [4]): > 10 µM
